# Experimental data reported in ChEMBL document CHEMBL1629492 (Eur J Med Chem, 2010).
# Key:
# [1] = target: T1, Alpha-1B adrenergic receptor (Rattus norvegicus) (UniProt P15823); experiment: Antagonist activity at Alpha-1B adrenoceptor in Wistar rat spleen assessed as phenylephrine induced contractions after 30 mins; assay type: functional, tissue-based
# T1 sequence (whole entry): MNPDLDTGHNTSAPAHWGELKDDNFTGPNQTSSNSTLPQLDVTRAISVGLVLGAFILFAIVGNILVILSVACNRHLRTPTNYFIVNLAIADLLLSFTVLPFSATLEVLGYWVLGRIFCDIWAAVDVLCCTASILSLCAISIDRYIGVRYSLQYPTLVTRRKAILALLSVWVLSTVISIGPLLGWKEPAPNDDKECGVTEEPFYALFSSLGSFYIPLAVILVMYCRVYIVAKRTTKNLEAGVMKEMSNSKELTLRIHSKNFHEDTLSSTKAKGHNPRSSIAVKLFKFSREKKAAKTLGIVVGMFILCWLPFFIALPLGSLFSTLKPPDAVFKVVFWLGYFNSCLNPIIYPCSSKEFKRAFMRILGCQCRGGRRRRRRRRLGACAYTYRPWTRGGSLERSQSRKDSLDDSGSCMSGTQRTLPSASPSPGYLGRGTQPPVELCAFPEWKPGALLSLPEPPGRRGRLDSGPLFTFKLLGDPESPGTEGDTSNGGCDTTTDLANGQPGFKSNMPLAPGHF
# How it was run: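 Spleen strips from male Wistar rats (275–300 g) were set up in a 20 mL bath of physiological salt solution (pH 7.4, 37 °C, 95% O2/5% CO2) under 1 g tension and equilibrated 2 h. Two cumulative phenylephrine curves were run, each followed by 30 min washing, then 30 min incubation with vehicle or antagonist before a third curve. Values are Schild pA2, or pKB where slopes were nonparallel; 4–6 experiments.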
# [2] = target: T2, Alpha-1A adrenergic receptor (Rattus norvegicus) (UniProt P43140); experiment: Antagonist activity at alpha1A adrenoceptor in Wistar rat vas deferens assessed as noradrenaline induced contractions after 30 mins; assay type: functional, tissue-based
# T2 sequence (whole entry): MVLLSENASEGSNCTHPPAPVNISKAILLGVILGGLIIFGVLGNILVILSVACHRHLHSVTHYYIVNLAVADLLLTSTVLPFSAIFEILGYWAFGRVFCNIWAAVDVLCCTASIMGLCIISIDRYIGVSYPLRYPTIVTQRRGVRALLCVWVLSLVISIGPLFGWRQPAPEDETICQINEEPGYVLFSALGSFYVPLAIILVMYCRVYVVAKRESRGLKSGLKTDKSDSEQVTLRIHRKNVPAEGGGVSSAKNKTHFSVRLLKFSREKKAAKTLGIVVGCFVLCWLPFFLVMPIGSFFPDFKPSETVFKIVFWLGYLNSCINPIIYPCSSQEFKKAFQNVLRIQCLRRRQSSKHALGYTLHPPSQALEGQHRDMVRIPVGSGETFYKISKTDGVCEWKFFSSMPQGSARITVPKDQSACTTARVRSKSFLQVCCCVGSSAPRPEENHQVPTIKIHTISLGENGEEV
# How it was run: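 Prostatic portions (2 cm) of vas deferens from male Wistar rats (275–300 g) were held under 0.35 g tension in Tyrode solution at 37 °C with cocaine present. Tissues were equilibrated 45 min, primed twice with noradrenaline, then given a cumulative isotonic noradrenaline curve.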
# [3] = target: T3, Alpha-1B adrenergic receptor (Homo sapiens, UniProt P35368); experiment: Displacement of [3H]prazosin from human Alpha-1B adrenoceptor expressed in CHO cells; assay type: cell-based
# T3 sequence (P35368 whole entry): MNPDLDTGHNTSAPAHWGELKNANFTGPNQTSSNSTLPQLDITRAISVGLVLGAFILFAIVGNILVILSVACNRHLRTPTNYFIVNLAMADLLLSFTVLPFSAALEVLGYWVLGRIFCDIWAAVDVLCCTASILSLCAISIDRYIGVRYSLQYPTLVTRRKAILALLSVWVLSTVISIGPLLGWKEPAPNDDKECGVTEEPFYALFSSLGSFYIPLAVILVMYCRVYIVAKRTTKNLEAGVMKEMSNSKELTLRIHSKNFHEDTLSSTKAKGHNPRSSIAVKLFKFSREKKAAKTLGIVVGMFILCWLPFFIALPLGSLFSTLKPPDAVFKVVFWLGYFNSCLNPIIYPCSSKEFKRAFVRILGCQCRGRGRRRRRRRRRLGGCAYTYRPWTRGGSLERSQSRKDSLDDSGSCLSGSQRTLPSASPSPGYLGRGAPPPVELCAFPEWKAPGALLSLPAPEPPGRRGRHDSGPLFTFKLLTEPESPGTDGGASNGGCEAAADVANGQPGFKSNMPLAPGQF
# How it was run: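 Membranes ([…], as printed) from CHO cells stably expressing the cloned human α1b subtype were incubated with 0.1–0.4 nM [³H]prazosin and competitor (1 pM up to the top concentration) in 50 mM Tris-HCl, pH 7.4, for 30 min at 25 °C. Non-specific binding was defined with phentolamine, and incubations ended by filtration. Ki was derived from IC50 by Cheng–Prusoff. Reported as pKi from 2–3 triplicate experiments.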
# [4] = target: T4, Alpha-1D adrenergic receptor (Rattus norvegicus) (UniProt P23944); conditions: Wistar, Thoracic aorta
# T4 sequence (whole entry): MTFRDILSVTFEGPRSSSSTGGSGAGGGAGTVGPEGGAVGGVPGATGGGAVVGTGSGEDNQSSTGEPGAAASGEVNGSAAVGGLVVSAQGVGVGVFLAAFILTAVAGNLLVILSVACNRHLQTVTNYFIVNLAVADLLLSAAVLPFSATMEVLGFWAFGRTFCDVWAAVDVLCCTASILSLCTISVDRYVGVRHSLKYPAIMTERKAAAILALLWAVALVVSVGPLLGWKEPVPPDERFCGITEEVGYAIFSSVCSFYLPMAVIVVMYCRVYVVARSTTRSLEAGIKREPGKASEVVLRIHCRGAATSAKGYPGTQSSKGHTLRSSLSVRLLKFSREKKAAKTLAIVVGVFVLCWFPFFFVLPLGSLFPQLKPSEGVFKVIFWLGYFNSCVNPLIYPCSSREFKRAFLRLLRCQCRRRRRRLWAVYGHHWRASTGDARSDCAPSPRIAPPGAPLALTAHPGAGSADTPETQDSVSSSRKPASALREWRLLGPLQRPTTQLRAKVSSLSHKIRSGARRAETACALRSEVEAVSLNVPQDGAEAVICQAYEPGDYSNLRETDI
# [5] = target: T5, Alpha-1D adrenergic receptor (Homo sapiens, UniProt P25100); experiment: Displacement of [3H]prazosin from human Alpha-1D adrenoceptor expressed in CHO cells; assay type: cell-based
# T5 sequence (P25100 whole entry): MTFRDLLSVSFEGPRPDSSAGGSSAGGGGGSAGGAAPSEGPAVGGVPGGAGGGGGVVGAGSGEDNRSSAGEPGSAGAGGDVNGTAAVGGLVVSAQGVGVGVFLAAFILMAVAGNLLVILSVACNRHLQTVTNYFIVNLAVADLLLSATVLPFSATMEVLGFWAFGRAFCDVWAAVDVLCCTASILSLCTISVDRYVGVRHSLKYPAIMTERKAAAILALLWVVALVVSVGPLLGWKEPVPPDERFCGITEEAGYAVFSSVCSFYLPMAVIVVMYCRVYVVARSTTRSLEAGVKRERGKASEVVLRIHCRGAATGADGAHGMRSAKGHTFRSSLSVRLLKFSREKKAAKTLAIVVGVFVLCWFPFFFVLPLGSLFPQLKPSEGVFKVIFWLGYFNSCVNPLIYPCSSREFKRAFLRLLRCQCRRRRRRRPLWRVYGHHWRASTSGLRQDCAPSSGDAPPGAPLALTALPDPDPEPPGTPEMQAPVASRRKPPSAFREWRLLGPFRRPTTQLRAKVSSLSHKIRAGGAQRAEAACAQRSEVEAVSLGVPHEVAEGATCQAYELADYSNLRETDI
# How it was run: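 Membranes ([…], as printed) from CHO cells stably expressing the cloned human α1d subtype were incubated with 0.1–0.4 nM [³H]prazosin and competing drug (1 pM upward) in 50 mM Tris-HCl, pH 7.4, for 30 min at 25 °C. Phentolamine defined non-specific binding. IC50 was converted to Ki by Cheng–Prusoff. Reported as pKi from 2–3 triplicate experiments.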
structure (smiles),measurement,setting,value
CCOc1ccccc1OCCN[C@H](C)Cc1ccc(OC)c(S(N)(=O)=O)c1 [TAMSULOSIN],pKb,[1],9.3
same,pKb,[2],9.46
same,Ki,[3],0.631 nM
same,pKb,[4],10
same,Ki,[5],0.1 nM
